Key:
[1] = biological target: Protein farnesyltransferase (Homo sapiens, UniProt P49354+P49356); assay: In vitro inhibitory activity to reduce the human farnesyltransferase catalyzed incorporation of [3H]FPP into recombinant Ras-CVIM; format: functional
In short: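 Human FPTase, [3H]FPP incorporated into recombinant Ras-CVIM. Enzyme at 1 nM, or 10 pM for some compounds.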

[2] = biological target: Protein farnesyltransferase (Rattus norvegicus, UniProt Q02293+Q04631); assay: In vitro ability to displace radiolabeled FTI from farnesyltransferase in cultured Ha-ras transformed RAT1 cells; format: cell-based
In short: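 Competitive binding in v-Ha-ras transformed RAT1 cells seeded at 200,000 cells/well and cultured 16 h. [125I]-labelled FTI radiotracer diluted to 1 nM in culture medium with test FTI is added to the monolayers. Incubation 4 h at 37 °C, PBS rinse, trypsinization, gamma counting. Nonspecific binding is taken with 1000-fold excess unlabeled FTI.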

[3] = biological target: Geranylgeranyl transferase type I (Homo sapiens, UniProt P49354+P53609); assay: In vitro inhibitory activity to reduce the human geranylgeranyl transferase type I (GGPTase-1)-catalyzed incorporation of 3H GGPP (100 nM) into K-Ras-derived peptide; format: functional
[4] = Clearance by iv administration in dogs at a dose of 1 mg/kg; details: dog, in vivo
[5] = rat

SMILES | IC50 [1] | IC50 [2] | IC50 [3] | clearance [4] | half-life [5]
CC[C@H]1NCc2cncn2Cc2ccc(C#N)c(c2)Oc2ccc3cccc(c3c2)NC1=O | 1.2 nM | 410 nM | 469 nM | – | –
C[C@@H]1C(=O)Nc2cccc3ccc(cc23)Oc2cc(ccc2C#N)Cn2cncc2CN1C | 7 nM | > 100 nM | 1220 nM | – | –
CN1C(=O)CNC(=O)Cc2cncn2Cc2ccc(C#N)c(c2)Oc2ccc3cccc1c3c2 | 6.6 nM | 65 nM | 1090 nM | – | –
C[C@H]1NCc2cncn2Cc2ccc(C#N)c(c2)Oc2ccc3cccc(c3c2)NC1=O | 1.3 nM | 23 nM | 313 nM | – | –
N#Cc1ccc2cc1Oc1ccc3cccc(c3c1)NC(=O)CN(Cc1ccccc1)Cc1cncn1C2 | 2.6 nM | 29.6 nM | > 20000 nM | – | –
N#Cc1ccc2cc1Oc1ccc3cccc(c3c1)NC(=O)CNC(=O)Cc1cncn1C2 | 3.8 nM | 67 nM | 150 nM | – | –
N#Cc1ccc2cc1Oc1ccc3cccc(c3c1)NC(=O)[C@@H](Cc1ccccc1)NC(=O)Cc1cncn1C2 | 3.5 nM | 310 nM | 29 nM | – | –
N#Cc1ccc2cc1Oc1ccc3cccc(c3c1)C(=O)NCCCNCc1cncn1C2 | 2.3 nM | 99 nM | 890 nM | – | –
N#Cc1ccc2cc1Oc1ccc3cccc(c3c1)N1CCN(CC1=O)Cc1cncn1C2 | – | – | – | 5.1 mL/min/kg | 1 h
CN1Cc2cncn2Cc2ccc(C#N)c(c2)Oc2ccc3cccc(c3c2)NC(=O)[C@H]1Cc1ccccc1 | 2.7 nM | 184 nM | 350 nM | – | –
C[C@@H]1C(=O)N(C)c2cccc3ccc(cc23)Oc2cc(ccc2C#N)Cn2cncc2CN1C | – | 15 nM | 6760 nM | – | –
N#Cc1ccc2cc1Oc1ccc3cccc(c3c1)C(=O)NCCNCc1cncn1C2 | 4.5 nM | 7.1 nM | 77 nM | – | –
C[C@H]1NC(=O)Cc2cncn2Cc2ccc(C#N)c(c2)Oc2ccc3cccc(c3c2)NC1=O | 3.3 nM | 258 nM | 50 nM | – | –
N#Cc1ccc2cc1Oc1ccc3cccc(c3c1)NC(=O)CNCc1cncn1C2 | 4.3 nM | 37 nM | 675 nM | – | –
N#Cc1ccc2cc1Oc1ccc3cccc(c3c1)C(=O)NCCNC(=O)Cc1cncn1C2 | 2.5 nM | 409 nM | 250 nM | – | –
N#Cc1ccc2cc1Oc1ccc3cccc(c3c1)NC(=O)[C@@H](Cc1cccnc1)NCc1cncn1C2 | 1.8 nM | 1310 nM | 147 nM | – | –
C[C@H]1NCc2cncn2Cc2ccc(C#N)c(c2)Oc2ccc3cccc(c3c2)N(C)C1=O | 16 nM | 17 nM | 3160 nM | – | –
N#Cc1ccc2cc1Oc1ccc3cccc(c3c1)NC(=O)[C@@H](Cc1ccccc1)NCc1cncn1C2 | 0.47 nM | 17 nM | 66 nM | – | –
N#Cc1ccc2cc1Oc1ccc3cccc(c3c1)NC(=O)[C@@H](Cc1ccccc1)N(Cc1ccccc1)Cc1cncn1C2 | 50 nM | 574 nM | > 20000 nM | – | –
N#Cc1ccc2cc1Oc1ccc3cccc(c3c1)NC(=O)[C@@H](Cc1cccs1)NCc1cncn1C2 | 2.1 nM | 43 nM | 72 nM | – | –
C[C@@H]1C(=O)Nc2cccc3ccc(cc23)Oc2cc(ccc2C#N)Cn2cncc2CN1Cc1ccccc1 | 18 nM | 240 nM | > 20000 nM | – | –
C[C@@H]1NCc2cncn2Cc2ccc(C#N)c(c2)Oc2ccc3cccc(c3c2)NC1=O | 11 nM | 248 nM | 4820 nM | – | –
CN1C(=O)CNCc2cncn2Cc2ccc(C#N)c(c2)Oc2ccc3cccc1c3c2 | 15 nM | 55 nM | 6720 nM | – | –
CN1CC(=O)Nc2cccc3ccc(cc23)Oc2cc(ccc2C#N)Cn2cncc2C1 | 5.7 nM | 196 nM | 2070 nM | – | –
CN1CC(=O)N(C)c2cccc3ccc(cc23)Oc2cc(ccc2C#N)Cn2cncc2C1 | 8.4 nM | 13 nM | 12800 nM | – | –

Reference: ChEMBL document CHEMBL1134760, “Evaluation of amino acid-based linkers in potent macrocyclic inhibitors of farnesyl-protein transferase” (Bioorg Med Chem Lett, 2001)
